# Assay results from ChEMBL document CHEMBL1151448, “Comparative antianaerobic activities of doripenem determined by MIC and time-kill analysis” (2008).
# Active and inactive are the calls of the source. The calls are words filed in the database; no cut-off is given here.
# Assays:
# [1] = test system: Prevotella bivia; experiment: Antimicrobial activity against beta lactamase-positive Prevotella bivia isolated from intra-abdominal infection and pelvic inflammatory disease patients after 48 hrs by agar dilution method; assay type: functional
# Summary of the method: (§1)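 CLSI agar dilution on brucella blood agar supplemented with laked sheep blood, hemin and vitamin K. Inocula of about 1 × 10^5 CFU/spot were applied by Steers replicator, and plates were incubated 48 h at 35°C in an anaerobic glove box. MIC was the concentration giving marked growth reduction versus the anaerobic control plate. QC strains were included each run, and β-lactamase was detected by Cefinase disk.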
# [2] = test system: Bacteroides thetaiotaomicron; experiment: Antimicrobial activity against beta lactamase-positive Bacteroides thetaiotaomicron isolated from intra-abdominal infection and pelvic inflammatory disease patients after 48 hrs by agar dilution method; assay type: functional; summary of the method: as §1
# [3] = test system: Prevotella nigrescens; experiment: Antimicrobial activity against beta lactamase-positive Prevotella nigrescens isolated from intra-abdominal infection and pelvic inflammatory disease patients after 48 hrs by agar dilution method; assay type: functional; summary of the method: as §1
# [4] = test system: Prevotella intermedia; experiment: Antimicrobial activity against beta lactamase-positive Prevotella intermedia isolated from intra-abdominal infection and pelvic inflammatory disease patients after 48 hrs by agar dilution method; assay type: functional; summary of the method: as §1
# [5] = test system: Clostridium perfringens; experiment: Antimicrobial activity against Clostridium perfringens isolated from intra-abdominal infection and pelvic inflammatory disease patients after 48 hrs by agar dilution method; assay type: functional
# Summary of the method: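 CLSI agar dilution on brucella blood agar supplemented with laked sheep blood, hemin and vitamin K. Inoculum about 1 × 10^5 CFU/spot, applied by Steers replicator. Plates incubated 48 h at 35°C in an anaerobic glove box. MIC is the concentration giving marked growth reduction versus the anaerobic control plate. Standard QC strains included in each run.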
# [6] = test system: Anaerococcus prevotii; experiment: Antimicrobial activity against Anaerococcus prevotii isolated from intra-abdominal infection and pelvic inflammatory disease patients after 48 hrs by agar dilution method; assay type: functional; summary of the method: as §1
# [7] = test system: Finegoldia magna; experiment: Bactericidal activity against beta lactamase-positive Finegoldia magna isolated from intra-abdominal infection and pelvic inflammatory disease patients assessed as 99.9% bacterial killing at 2 times MIC after 48 hrs by time kill analysis; assay type: functional, organism-based
# Summary of the method: (§2)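 Macrodilution time-kill in prereduced brucella broth with 5% laked horse blood, hemin 5 μg/ml and vitamin K1 1 μg/ml, at final inoculum 10^6–10^7 CFU/ml. […] Viable counts were taken at 6, 12, 24 and 48 h on plates incubated 48 h anaerobically. 99.9% kill was taken as bactericidal.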
# [8] = test system: Clostridium cadaveris; experiment: Antimicrobial activity against Clostridium cadaveris isolated from intra-abdominal infection and pelvic inflammatory disease patients after 48 hrs by agar dilution method; assay type: functional; summary of the method: as §1
# [9] = test system: Fusobacterium varium; experiment: Antimicrobial activity against Fusobacterium varium isolated from intra-abdominal infection and pelvic inflammatory disease patients after 48 hrs by agar dilution method; assay type: functional; summary of the method: as §1
# [10] = test system: Prevotella melaninogenica; experiment: Antimicrobial activity against beta lactamase-positive Prevotella melaninogenica isolated from intra-abdominal infection and pelvic inflammatory disease patients after 48 hrs by agar dilution method; assay type: functional; summary of the method: as §1
# [11] = test system: Bacteroides fragilis; experiment: Bactericidal activity against beta lactamase-positive Bacteroides fragilis isolated from intra-abdominal infection and pelvic inflammatory disease patients assessed as bacterial killing at 2 times MIC after 48 hrs by time kill analysis; assay type: functional; summary of the method: as §2
# [12] = test system: Bacteroides ovatus; experiment: Antimicrobial activity against beta lactamase-positive Bacteroides ovatus isolated from intra-abdominal infection and pelvic inflammatory disease patients after 48 hrs by agar dilution method; assay type: functional; summary of the method: as §1
# [13] = test system: [Clostridium] innocuum; experiment: Antimicrobial activity against Clostridium innocuum isolated from intra-abdominal infection and pelvic inflammatory disease patients after 48 hrs by agar dilution method; assay type: functional; summary of the method: as §1
# [14] = test system: Prevotella intermedia; experiment: Antimicrobial activity against beta lactamase-positive Prevotella intermedia isolated from intra-abdominal infection and pelvic inflammatory disease patients after 48 hrs by time kill analysis; assay type: functional
# Summary of the method: (§3)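 The MIC was read by inspecting macrodilution time-kill tubes. Vials held prereduced brucella broth with 5% laked horse blood cells, hemin 5 μg/ml and vitamin K1 1 μg/ml. Final inoculum was 10^6–10^7 CFU/ml, prepared inside the anaerobe chamber. Vials were incubated 48 h at 35°C in a shaking water bath.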
# [15] = test system: Paraclostridium bifermentans; experiment: Antimicrobial activity against Clostridium bifermentans isolated from intra-abdominal infection and pelvic inflammatory disease patients after 48 hrs by agar dilution method; assay type: functional; summary of the method: as §1
# [16] = test system: Paeniclostridium sordellii; experiment: Antimicrobial activity against Clostridium sordellii isolated from intra-abdominal infection and pelvic inflammatory disease patients after 48 hrs by agar dilution method; assay type: functional; conditions: Paraclostridium sordellii; summary of the method: as §1
# [17] = test system: Clostridioides difficile; experiment: Bactericidal activity against Clostridium difficile isolated from intra-abdominal infection and pelvic inflammatory disease patients assessed as 99.9% bacterial killing at 2 times MIC after 48 hrs by time kill analysis; assay type: functional, organism-based; summary of the method: as §2
# [18] = test system: Thomasclavelia ramosa; experiment: Antimicrobial activity against Clostridium ramosum isolated from intra-abdominal infection and pelvic inflammatory disease patients after 48 hrs by agar dilution method; assay type: functional; summary of the method: as §1
# [19] = test system: Enterocloster clostridioformis; experiment: Antimicrobial activity against Clostridium clostridioforme isolated from intra-abdominal infection and pelvic inflammatory disease patients after 48 hrs by agar dilution method; assay type: functional; summary of the method: as §1
# [20] = test system: Fusobacterium nucleatum; experiment: Antimicrobial activity against beta lactamase-positive Fusobacterium nucleatum isolated from intra-abdominal infection and pelvic inflammatory disease patients after 48 hrs by time kill analysis; assay type: functional; summary of the method: as §3
# [21] = test system: Phocaeicola vulgatus; experiment: Antimicrobial activity against beta lactamase-positive Bacteroides vulgatus isolated from intra-abdominal infection and pelvic inflammatory disease patients after 48 hrs by agar dilution method; assay type: functional; summary of the method: as §1
# [22] = test system: Finegoldia magna; experiment: Bactericidal activity against beta lactamase-positive Finegoldia magna isolated from intra-abdominal infection and pelvic inflammatory disease patients assessed as bacterial killing at MIC after 24 hrs by time kill analysis; assay type: functional
# Summary of the method: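 Anaerobic macrodilution time-kill. Inoculum from brucella blood plates, prepared and diluted in prereduced brucella broth inside the anaerobe chamber. Final 10^6 to 10^7 CFU/ml in prereduced brucella broth with 5% laked horse blood cells, 5 μg/ml hemin and 1 μg/ml vitamin K1. […] Shaken at 35°C for 48 h. Viable counts taken at 6, 12, 24 and 48 h. 99.9% kill taken as bactericidal.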
# [23] = test system: Porphyromonas gingivalis; experiment: Antimicrobial activity against Porphyromonas gingivalis isolated from intra-abdominal infection and pelvic inflammatory disease patients after 48 hrs by agar dilution method; assay type: functional; summary of the method: as §1
# [24] = test system: Clostridioides difficile; experiment: Bactericidal activity against Clostridium difficile isolated from intra-abdominal infection and pelvic inflammatory disease patients assessed as bacterial killing at MIC after 24 hrs by time kill analysis; assay type: functional; summary of the method: as §2
# [25] = test system: Clostridium perfringens; experiment: Antimicrobial activity against Clostridium perfringens isolated from intra-abdominal infection and pelvic inflammatory disease patients after 48 hrs by time kill analysis; assay type: functional
# Summary of the method: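 Macrodilution in prereduced brucella broth with 5% laked horse blood cells, 5 μg/ml hemin and 1 μg/ml vitamin K1. Final inoculum 10^6 to 10^7 CFU/ml, prepared inside the anaerobe chamber. Vials incubated 48 h at 35°C in a shaking water bath. MIC read by inspecting the time-kill tubes, alongside an antibiotic-free growth control.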
# [26] = test system: Clostridium perfringens; experiment: Bactericidal activity against Clostridium perfringens isolated from intra-abdominal infection and pelvic inflammatory disease patients assessed as bacterial killing at 2 times MIC after 48 hrs by time kill analysis; assay type: functional
# Summary of the method: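 Time-kill in prereduced brucella broth with 5% laked horse blood cells, hemin and vitamin K1. […] Viable counts taken at 6, 12, 24 and 48 h, plates incubated 48 h anaerobically. Kill scored as 90%, 99% or 99.9%; 99.9% defines bactericidal.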
# [27] = test system: Peptoniphilus asaccharolyticus; experiment: Antimicrobial activity against Peptoniphilus asaccharolyticus isolated from intra-abdominal infection and pelvic inflammatory disease patients after 48 hrs by agar dilution method; assay type: functional; summary of the method: as §1
smiles,measurement,setting,value
C[C@@H](O)[C@H]1C(=O)N2C(C(=O)O)=C(S[C@@H]3CN[C@H](C(=O)N(C)C)C3)[C@H](C)[C@H]12 [MEROPENEM],MIC50,[1],0.06 µg/mL
same,MIC90,[1],0.125 µg/mL
same,MIC50,[2],0.25 µg/mL
same,MIC90,[2],0.5 µg/mL
same,MIC50,[3],0.03 µg/mL
same,MIC90,[3],0.06 µg/mL
same,MIC50,[4],0.03 µg/mL
same,MIC90,[4],0.125 µg/mL
same,MIC,[5],≤ 0.016 µg/mL
same,MIC50,[5],≤ 0.016 µg/mL
same,MIC90,[5],≤ 0.016 µg/mL
same,MIC,[6],≤ 0.016 µg/mL
same,Activity,[7],inactive
same,MIC,[8],0.03 µg/mL
same,MIC50,[9],0.125 µg/mL
same,MIC90,[9],0.25 µg/mL
same,MIC50,[10],0.06 µg/mL
same,Activity,[11],99%
same,MIC,[12],0.25 µg/mL
same,MIC50,[12],0.25 µg/mL
same,MIC90,[12],0.5 µg/mL
same,MIC50,[13],2 µg/mL
same,MIC,[14],0.03 µg/mL
same,MIC,[15],0.125 µg/mL
same,MIC,[16],0.06 µg/mL
same,Activity,[17],inactive
same,MIC50,[18],1 µg/mL
same,MIC,[19],1 µg/mL
same,MIC,[20],8 ng/mL
same,MIC50,[21],0.25 µg/mL
same,MIC90,[21],1 µg/mL
same,Activity,[22],90%
same,MIC,[23],≤ 0.016 µg/mL
same,Activity,[24],90%
same,MIC,[25],0.03 µg/mL
same,Activity,[26],99%
same,MIC,[27],≤ 0.016 µg/mL
same,MIC50,[27],≤ 0.016 µg/mL
same,MIC90,[27],0.03 µg/mL
